# Tests used:
# [1] = Selectivity index, ratio of EC50 for hemolytic activity against human RBC to MIC for antibacterial activity against Staphylococcus aureus ATCC 9144; assay type: toxicity; settings: human red blood cells (RBC)
# How it was run: (§1)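 Selectivity index is the RBC haemolysis EC50 divided by the MIC against the E. coli or S. aureus reference strain.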
# Staphylococcus aureus [2] = test: Antibacterial activity against Staphylococcus aureus ATCC 9144 cultured in MHB medium assessed as no bacterial growth incubated at 37 degC for 24 hrs by microdilution susceptibility test; assay type: functional; settings: ATCC 9144, 24 h
# How it was run: (§2)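 Broth microdilution per CLSI M07-A9 with modifications. Inoculum about 2.5–3 x 10⁴ cells/mL in Mueller-Hinton broth, mixed 1:1 with test derivative. DMSO stocks diluted in double-distilled water, final DMSO <1%. Incubation 24 h at 37 °C (20 °C for C. glutamicum). Growth and sterility controls included; oxytetracycline reference.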
# Escherichia coli [3] = test: Antibacterial activity against multidrug-resistant Escherichia coli 50639799 producing Verona integron encoded metallo beta-lactamse-29 cultured in MHB medium assessed as reduction in bacterial growth incubated for 24 hrs by microdilution susceptibility test; assay type: functional; settings: Escherichia coli, 50639799, 24 h
# How it was run: (§3)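 Broth microdilution per CLSI M07-A9 (modified). Working solutions made from concentrated DMSO stocks kept at r.t., diluted in double-distilled water, final DMSO <1%. Inoculum 1–1.2 x 10⁶ cells/mL in Mueller-Hinton broth, mixed 1:1 with compound. 37 °C, 24 h, four parallels. Read as OD₆₀₀. Where precipitation left residual OD, the point of major OD decrease was taken as the inhibitory concentration.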
# Enterococcus faecium [4] = test: Antibacterial activity against multidrug-resistant Enterococcus faecium 50673722 cultured in BHIB medium assessed as reduction in bacterial growth incubated for 24 hrs by microdilution susceptibility test; assay type: functional; settings: Enterococcus faecium, 50673722, 24 h
# How it was run: (§4)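 Enterococci grown in Brain Heart Infusion broth, otherwise broth microdilution per CLSI M07-A9 (modified). Concentrated DMSO stocks kept at r.t. and diluted in double-distilled water, final DMSO <1%. Inoculum 1–1.2 x 10⁶ cells/mL mixed 1:1 with compound. 37 °C, 24 h, four parallels. OD₆₀₀ read-out, lowest concentration with no growth.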
# Escherichia coli [5] = test: Antibacterial activity against multidrug-resistant Escherichia coli 50857972 producing imipenem-type carbapenemase-26 cultured in MHB medium assessed as reduction in bacterial growth incubated for 24 hrs by microdilution susceptibility test; assay type: functional; settings: Escherichia coli, 50857972, 24 h; how it was run: as §3
# Pseudomonas aeruginosa [6] = test: Antibacterial activity against multidrug-resistant Pseudomonas aeruginosa K34-7 producing Verona integron encoded metallo beta-lactamse-2 cultured in MHB medium assessed as reduction in bacterial growth incubated for 24 hrs by microdilution susceptibility test; assay type: functional; settings: K34-7, 24 h; how it was run: as §3
# Pseudomonas aeruginosa [7] = test: Antibacterial activity against Pseudomonas aeruginosa PA01 DSM 19880 (ATCC 15692) cultured in MHB medium assessed as no bacterial growth incubated at 37 degC for 24 hrs by microdilution susceptibility test; assay type: functional; settings: PAO1 DSM 19880 (ATCC 15692); how it was run: as §2
# Staphylococcus aureus [8] = test: Antibacterial activity against multidrug-resistant Staphylococcus aureus WIS cultured in MHB medium assessed as reduction in bacterial growth incubated for 24 hrs by microdilution susceptibility test; assay type: functional; how it was run: as §3
# Pseudomonas aeruginosa [9] = test: Antibacterial activity against multidrug-resistant Pseudomonas aeruginosa 50692172 producing New Delhi metallo-beta-lactamase-1 cultured in MHB medium assessed as reduction in bacterial growth incubated for 24 hrs by microdilution susceptibility test; assay type: functional; settings: Pseudomonas aeruginosa, 50692172, 24 h; how it was run: as §3
# [10] = Selectivity index, ratio of EC50 for hemolytic activity against human RBC to MIC for antibacterial activity against Escherichia coli ATCC 25922; assay type: toxicity; settings: human red blood cells (RBC); how it was run: as §1
# Pseudomonas aeruginosa [11] = test: Antibacterial activity against multidrug-resistant Pseudomonas aeruginosa K44-24 producing imipenem-type carbapenemase-14 cultured in MHB medium assessed as reduction in bacterial growth incubated for 24 hrs by microdilution susceptibility test; assay type: functional; settings: K44-24, 24 h; how it was run: as §3
# Enterococcus faecium [12] = test: Antibacterial activity against multidrug-resistant Enterococcus faecium 50901530 cultured in BHIB medium assessed as reduction in bacterial growth incubated for 24 hrs by microdilution susceptibility test; assay type: functional; settings: Enterococcus faecium, 50901530, 24 h; how it was run: as §4
# Enterococcus faecium [13] = test: Antibacterial activity against multidrug-resistant Enterococcus faecium TUH50-22 cultured in BHIB medium assessed as reduction in bacterial growth incubated for 24 hrs by microdilution susceptibility test; assay type: functional; settings: TUH50-22, 24 h; how it was run: as §4
# Staphylococcus aureus [14] = test: Antibacterial activity against multidrug-resistant Staphylococcus aureus N315 cultured in MHB medium assessed as reduction in bacterial growth incubated for 24 hrs by microdilution susceptibility test; assay type: functional; settings: N315, 24 h; how it was run: as §3
# HepG2 = test: Cytotoxicity against human HepG2 cells assessed as reduction in cell viability incubated for 4 hrs by CellTiter 96 Aqueous One Solution Reagent based assay; settings: HepG2, 4 h
# How it was run: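 HepG2 and MRC-5 cells seeded at 35 000 and 15 000 cells/well respectively, then held overnight at 37 °C, 5% CO₂. Compounds in serum-free MEM Earle's applied for 4 h. MTS reagent (CellTiter 96 AQueous One) added for a further 1 h, absorbance read at 485 nm. Survival expressed relative to medium (negative) and Triton X-100 (positive) controls.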
# Klebsiella pneumoniae [15] = test: Antibacterial activity against multidrug-resistant Klebsiella pneumoniae K66-45 producing New Delhi metallo-beta-lactamase-1 cultured in MHB medium assessed as reduction in bacterial growth incubated for 24 hrs by microdilution susceptibility test; assay type: functional; settings: K66-45, 24 h; how it was run: as §3
# Klebsiella pneumoniae [16] = test: Antibacterial activity against multidrug-resistant Klebsiella pneumoniae 50667959 producing Verona integron encoded metallo beta-lactamse-1 cultured in MHB medium assessed as reduction in bacterial growth incubated for 24 hrs by microdilution susceptibility test; assay type: functional; settings: Klebsiella pneumoniae, 50667959, 24 h; how it was run: as §3
# [17] = Drug metabolism in Sprague-Dawley rat liver microsomes assessed as CYP450-mediated N-(2-aminoethyl)-2-(aminomethyl)-2-[(3,5-dibromo-4-hydroxy-phenyl)methyl]-3-(3,5-dibromophenyl)propanamide formation incubated up to 3 hrs in presence of NADPH regenerating system by RP-HPLC-MS analysis; assay type: ADME
# How it was run: (§5)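 Substrate at 1 µL of 100 µM aqueous stock in 100 mM potassium phosphate, pH 7.4, with NADPH regenerating system. Pooled male Sprague–Dawley rat liver microsomes (20 mg/mL stock) added, then incubated at 37 °C. Sampled at 0–180 min and quenched with cold methanol containing propranolol internal standard. Analysed by RP-HPLC–HRMS in positive ESI mode. Metabolites confirmed by HCD MS2. Triplicate incubations.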
# [18] = Aqueous solubility of the compound in DMSO; assay type: physicochemical
# [19] = Drug metabolism in Sprague-Dawley rat liver microsomes assessed as CYP450-mediated 4-[2-(aminomethyl)-3-(3,5-dibromophenyl)-2-(4,5-dihydrooxazol-3-ium-2-yl)propyl]-2,6-dibromo-phenol formation incubated up to 3 hrs in presence of NADPH regenerating system by RP-HPLC-MS analysis; assay type: ADME; how it was run: as §5
SMILES,selectivity ratio [1],MIC (Staphylococcus aureus [2]),MIC (Escherichia coli [3]),MIC (Enterococcus faecium [4]),MIC (Escherichia coli [5]),MIC (Pseudomonas aeruginosa [6]),MIC (Pseudomonas aeruginosa [7]),MIC (Staphylococcus aureus [8]),MIC (Pseudomonas aeruginosa [9]),selectivity ratio [10],MIC (Pseudomonas aeruginosa [11]),MIC (Enterococcus faecium [12]),MIC (Enterococcus faecium [13]),MIC (Staphylococcus aureus [14]),EC50 (HepG2),MIC (Klebsiella pneumoniae [15]),MIC (Klebsiella pneumoniae [16]),Drug metabolism [17],solubility [18],Drug metabolism [19]
NCCNCC(CN)(Cc1cc(Br)cc(Br)c1)Cc1cc(Br)cc(Br)c1,12,2 µg/mL,8 µg/mL,4 µg/mL,8 µg/mL,16 µg/mL,4 µg/mL,8 µg/mL,32 µg/mL,6,16 µg/mL,4 µg/mL,4 µg/mL,4 µg/mL,12 µg/mL,8 µg/mL,16 µg/mL,–,–,–
NCCNC(=O)C(CN)(Cc1cc(Br)cc(Br)c1)Cc1cc(Br)cc(Br)c1,29,2 µg/mL,16 µg/mL,8 µg/mL,8 µg/mL,> 32 µg/mL,4 µg/mL,16 µg/mL,> 32 µg/mL,15,32 µg/mL,8 µg/mL,8 µg/mL,8 µg/mL,13 µg/mL,32 µg/mL,16 µg/mL,Metabolite_Notdetected,Soluble,Metabolite_Notdetected
NCCNC(=O)C(CN)(Cc1ccccc1C(F)(F)F)Cc1ccccc1C(F)(F)F,10,32 µg/mL,> 32 µg/mL,32 µg/mL,> 32 µg/mL,> 32 µg/mL,64 µg/mL,> 32 µg/mL,> 32 µg/mL,10,> 32 µg/mL,32 µg/mL,> 32 µg/mL,> 32 µg/mL,45 µg/mL,> 32 µg/mL,> 32 µg/mL,–,Soluble,–
NCCNC(=O)C(CN)(Cc1ccc(C(F)(F)F)cc1)Cc1ccc(C(F)(F)F)cc1,36,8 µg/mL,> 32 µg/mL,16 µg/mL,32 µg/mL,> 32 µg/mL,32 µg/mL,> 32 µg/mL,> 32 µg/mL,18,> 32 µg/mL,16 µg/mL,8 µg/mL,> 32 µg/mL,–,> 32 µg/mL,32 µg/mL,–,Soluble,–
N=C(N)NCCNC(=O)C(CNC(=N)N)(Cc1ccc(F)c2ccccc12)Cc1ccc(F)c2ccccc12,165,2 µg/mL,32 µg/mL,16 µg/mL,32 µg/mL,> 32 µg/mL,8 µg/mL,4 µg/mL,> 32 µg/mL,21,> 32 µg/mL,4 µg/mL,8 µg/mL,4 µg/mL,–,> 32 µg/mL,> 32 µg/mL,–,–,–
N=C(N)NCCNC(=O)C(CNC(=N)N)(Cc1cc(Br)cc(Br)c1)Cc1cc(Br)cc(Br)c1,206,1 µg/mL,8 µg/mL,4 µg/mL,8 µg/mL,16 µg/mL,4 µg/mL,2 µg/mL,8 µg/mL,26,16 µg/mL,4 µg/mL,2 µg/mL,2 µg/mL,> 64 µg/mL,16 µg/mL,16 µg/mL,–,–,–

# Reference: ChEMBL document CHEMBL4311965, “Antimicrobial activity of amphipathic α,α-disubstituted β-amino amide derivatives against ESBL - CARBA producing multi-resistant bacteria; effect of halogenation, lipophilicity and cationic character” (Eur J Med Chem, 2019)
